# Tests used:
# [1] = system: Human immunodeficiency virus 1; experiment: Effective antiviral concentration against HIV-1 infected CEM-SS cells; assay type: functional, organism-based; details: Human immunodeficiency virus 1, CEM-SS
# Summary of the method: (§1)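 CEM-SS cells infected with HIV-1 RF at MOI 0.01, scored by XTT dye-reduction cytoprotection. EC50 is the concentration giving 50% protection of infected cells. IC50 is the concentration causing 50% cytotoxicity (growth inhibition). High test concentration 316 μM.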
# [2] = system: Human immunodeficiency virus 1; experiment: Antiviral activity against HIV-1 infected CEM-SS cells was determined in XTT cytoprotection assay; assay type: functional, organism-based; details: Human immunodeficiency virus 1, CEM-SS; summary of the method: as §1
# [3] = system: Human immunodeficiency virus 1; experiment: Nucleocapsid p7 protein (NCp7) zinc finger domain reactivity was measured by Trp37 fluorescence assay expressed as the average decrease in relative fluorescence units over 30 min; assay type: functional
# Summary of the method: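 Recombinant HIV-1 NCp7 (pET3A construct expressed in E. coli BL21); intrinsic fluorescence of Trp37 in the C-terminal zinc finger monitored over 30 min after compound addition. Value is the mean fall in relative fluorescence units per minute across 30 min, taken as a readout of Zn ejection. Dithiane or DIBA-1 served as reference. Where glutathione pretreatment was used, 2 mM compound was held 2 h at 37 °C with 2–8 M excess reduced glutathione, then diluted 40-fold to 50 μM final compound.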
Compound,EC50 [1] [µM],IC50 [2] [µM],Activity [3] [RFU min-1]
COc1cnc(NS(=O)(=O)c2ccc(-n3sc4ccccc4c3=O)cc2)nc1,17.8,57.6,–
Cc1cc(NS(=O)(=O)c2ccc(NC(=O)c3ccccc3SSc3ccccc3C(=O)Nc3ccc(S(=O)(=O)Nc4cc(C)on4)cc3)cc2)no1,1.9,27.6,–
Cc1nnc(NS(=O)(=O)c2ccc(-n3sc4ccccc4c3=O)cc2)s1,7.8,17.3,–
Cc1cc(C)nc(NS(=O)(=O)c2ccc(NC(=O)c3ccccc3SSc3ccccc3C(=O)Nc3ccc(S(=O)(=O)Nc4nc(C)cc(C)n4)cc3)cc2)n1,1.6,32.2,–
O=C(CCCCBr)Sc1ccccc1C(=O)Nc1ccc(S(=O)(=O)c2ccc(NS(=O)(=O)Cc3ccccc3[N+](=O)[O-])cc2)cc1,–,> 316,1.9
Cc1noc(NS(=O)(=O)c2ccc(-n3sc4ccccc4c3=O)cc2)c1C,12.8,39,–
CC(=O)NS(=O)(=O)c1ccc(-n2sc3ccccc3c2=O)cc1,12.6,34,–
O=C(Nc1ccc(S(=O)(=O)Nc2nccs2)cc1)c1ccccc1SSc1ccccc1C(=O)Nc1ccc(S(=O)(=O)Nc2nccs2)cc1,1,18,–
CC(=O)NS(=O)(=O)c1ccc(NC(=O)c2ccccc2NC(=O)CCCC[n+]2ccccc2)cc1.[Br-],–,> 316,2.6
O=C(NS(=O)(=O)c1ccc(-n2sc3ccccc3c2=O)cc1)c1ccccc1,9.3,49.5,–
O=c1c2ccccc2sn1-c1ccc(S(=O)(=O)Nc2ccc(Cl)nn2)cc1,7.1,19.2,–
COc1cc(NS(=O)(=O)c2ccc(-n3sc4ccccc4c3=O)cc2)nc(OC)n1,7.6,56.6,–
NS(=O)(=O)c1ccc(CNC(=O)c2ccccc2SSc2ccccc2C(=O)NCc2ccc(S(N)(=O)=O)cc2)cc1,0.33,19.4,3.3
O=c1c2ccccc2sn1-c1ccc(S(=O)(=O)c2ccc(NS(=O)(=O)Cc3ccccc3[N+](=O)[O-])cc2)cc1,3.2,59.5,2
NS(=O)(=O)c1ccc(CNC(=O)c2ccccc2SC(=O)CCCC[n+]2ccccc2)cc1.[Br-],1.1,55,1.4
COc1cc(NS(=O)(=O)c2ccc(NC(=O)c3ccccc3SSc3ccccc3C(=O)Nc3ccc(S(=O)(=O)Nc4cc(OC)nc(OC)n4)cc3)cc2)nc(OC)n1,2.1,52.5,–
O=c1c2ccccc2sn1-c1ccc(S(=O)(=O)Nc2cnc3ccccc3n2)cc1,9.2,54.7,–
CC(=O)NS(=O)(=O)c1ccc(NC(=O)c2ccccc2NC(=O)CCl)cc1,–,202,0.3
CC(=O)NS(=O)(=O)c1ccc(NC(=O)c2ccccc2NC(=O)CCCl)cc1,–,> 316,2
O=C(Nc1ccc(S(=O)(=O)c2ccc(NC(=O)c3ccccc3SSc3ccccc3C(=O)Nc3ccc(S(=O)(=O)c4ccc(NC(=O)c5cccs5)cc4)cc3)cc2)cc1)c1cccs1,12.2,190,–
O=C(Nc1ccc(S(=O)(=O)c2ccc(NS(=O)(=O)Cc3ccccc3[N+](=O)[O-])cc2)cc1)c1ccccc1SSc1ccccc1C(=O)Nc1ccc(S(=O)(=O)c2ccc(NS(=O)(=O)Cc3ccccc3[N+](=O)[O-])cc2)cc1,12.3,> 316,1.5
CC(=O)Nc1ccc(S(=O)(=O)Nc2ccc(S(=O)(=O)c3ccc(NC(=O)c4ccccc4SSc4ccccc4C(=O)Nc4ccc(S(=O)(=O)c5ccc(NS(=O)(=O)c6ccc(NC(C)=O)cc6)cc5)cc4)cc3)cc2)cc1,1,12.7,5.9
Cc1cc(NS(=O)(=O)c2ccc(-n3sc4ccccc4c3=O)cc2)nc(C)n1,6.5,39.7,–
NS(=O)(=O)c1ccc(NS(=O)(=O)c2ccc(-n3sc4ccccc4c3=O)cc2)cc1,6.2,18.1,–
O=C(NS(=O)(=O)c1ccc(NC(=O)c2ccccc2SSc2ccccc2C(=O)Nc2ccc(S(=O)(=O)NC(=O)c3ccccc3)cc2)cc1)c1ccccc1,3.8,54.1,–
CC(=O)Nc1ccc(S(=O)(=O)c2ccc(NC(=O)c3ccccc3SC(=O)CCCC[n+]3ccccc3)cc2)cc1.[Br-],4.6,288,1.7
Cc1ccnc(NS(=O)(=O)c2ccc(-n3sc4ccccc4c3=O)cc2)n1,8.8,57.4,–
CC(=O)NS(=O)(=O)c1ccc(NC(=O)c2ccccc2SC(=O)CCCl)cc1,4.2,62,9.2

Compound,EC50 [1] [µM],IC50 [2] [µM],Activity [3] [RFU min-1]
Cc1noc(NS(=O)(=O)c2ccc(NC(=O)c3ccccc3SSc3ccccc3C(=O)Nc3ccc(S(=O)(=O)Nc4onc(C)c4C)cc3)cc2)c1C,2.5,44.2,–
NS(=O)(=O)c1ccc(CCNC(=O)c2ccccc2SSc2ccccc2C(=O)NCCc2ccc(S(N)(=O)=O)cc2)cc1,0.41,52.8,2.7
O=C(Nc1ccc(S(=O)(=O)Nc2ccccn2)cc1)c1ccccc1SSc1ccccc1C(=O)Nc1ccc(S(=O)(=O)Nc2ccccn2)cc1,1.1,17.8,–
O=C(Nc1ccc(S(=O)(=O)Nc2ccnn2-c2ccccc2)cc1)c1ccccc1SSc1ccccc1C(=O)Nc1ccc(S(=O)(=O)Nc2ccnn2-c2ccccc2)cc1,0.33,19.5,–
O=C(Nc1ccc(S(=O)(=O)Nc2ccc(Cl)nn2)cc1)c1ccccc1SSc1ccccc1C(=O)Nc1ccc(S(=O)(=O)Nc2ccc(Cl)nn2)cc1,2.9,18.3,–
Cc1cc(NS(=O)(=O)c2ccc(NC(=O)c3ccccc3SSc3ccccc3C(=O)Nc3ccc(S(=O)(=O)Nc4cc(C)nc(C)n4)cc3)cc2)nc(C)n1,1.9,18.2,–
O=C(Nc1ccc(S(=O)(=O)Nc2cnc3ccccc3n2)cc1)c1ccccc1SSc1ccccc1C(=O)Nc1ccc(S(=O)(=O)Nc2cnc3ccccc3n2)cc1,0.72,22.2,–
COc1ccc(NS(=O)(=O)c2ccc(NC(=O)c3ccccc3SSc3ccccc3C(=O)Nc3ccc(S(=O)(=O)Nc4ccc(OC)nn4)cc3)cc2)nn1,4.2,53.8,–
O=c1c2ccccc2sn1-c1ccc(S(=O)(=O)Nc2ncccn2)cc1,6.5,50.8,–
NS(=O)(=O)c1ccc(NS(=O)(=O)c2ccc(NC(=O)c3ccccc3SSc3ccccc3C(=O)Nc3ccc(S(=O)(=O)Nc4ccc(S(N)(=O)=O)cc4)cc3)cc2)cc1,2.3,43,–
Cc1cc(C)nc(NS(=O)(=O)c2ccc(-n3sc4ccccc4c3=O)cc2)n1,6.9,17.1,–
O=C(Nc1ccc(S(=O)(=O)Nc2ncccn2)cc1)c1ccccc1SSc1ccccc1C(=O)Nc1ccc(S(=O)(=O)Nc2ncccn2)cc1,2,46.4,–
COc1cc(NS(=O)(=O)c2ccc(NC(=O)c3ccccc3SSc3ccccc3C(=O)Nc3ccc(S(=O)(=O)Nc4cc(OC)ncn4)cc3)cc2)ncn1,1.6,46.5,–
Cc1ccnc(NS(=O)(=O)c2ccc(NC(=O)c3ccccc3SSc3ccccc3C(=O)Nc3ccc(S(=O)(=O)Nc4nccc(C)n4)cc3)cc2)n1,4.2,56.7,–
O=c1c2ccccc2sn1-c1ccc(S(=O)(=O)c2ccc([N+](=O)[O-])cc2)cc1,–,> 316,4.1
CC(=O)NS(=O)(=O)c1ccc(NC(=O)c2ccccc2SSc2ccccc2C(=O)Nc2ccc(S(=O)(=O)NC(C)=O)cc2)cc1,1.5,> 200,–
Cc1nc(NS(=O)(=O)c2ccc(NC(=O)c3ccccc3SSc3ccccc3C(=O)Nc3ccc(S(=O)(=O)Nc4nc(C)c(C)o4)cc3)cc2)oc1C,2.4,46.4,–
CC(=O)NS(=O)(=O)c1ccc(NC(=O)c2ccccc2SC(=O)c2ccccc2)cc1,2.6,45.7,2.2
O=C(Nc1ccc(S(=O)(=O)c2ccc(NC(=O)c3ccccc3SSc3ccccc3C(=O)Nc3ccc(S(=O)(=O)c4ccc(NC(=O)c5cc([N+](=O)[O-])cc([N+](=O)[O-])c5)cc4)cc3)cc2)cc1)c1cc([N+](=O)[O-])cc([N+](=O)[O-])c1,240,> 316,1.6
NS(=O)(=O)c1ccc(NC(=O)c2ccccc2SSc2ccccc2C(=O)Nc2ccc(S(N)(=O)=O)cc2)cc1,0.85,217,–
NS(=O)(=O)c1ccc(-n2sc3ccccc3c2=O)cc1,–,16.2,–
Cc1nnc(NS(=O)(=O)c2ccc(NC(=O)c3ccccc3SSc3ccccc3C(=O)Nc3ccc(S(=O)(=O)Nc4nnc(C)s4)cc3)cc2)s1,3.4,18.6,–
COc1cnc(NS(=O)(=O)c2ccc(NC(=O)c3ccccc3SSc3ccccc3C(=O)Nc3ccc(S(=O)(=O)Nc4ncc(OC)cn4)cc3)cc2)nc1,2.1,55.5,–
N=C(N)NS(=O)(=O)c1ccc(NC(=O)c2ccccc2SSc2ccccc2C(=O)Nc2ccc(S(=O)(=O)N=C(N)N)cc2)cc1,111,> 316,–
Cc1cc(NS(=O)(=O)c2ccc(-n3sc4ccccc4c3=O)cc2)no1,8.7,54.6,–
CC(=O)NS(=O)(=O)c1ccc(NC(=O)c2ccccc2SC(C)=O)cc1,2.8,56.7,4.2
COc1ccc(NS(=O)(=O)c2ccc(-n3sc4ccccc4c3=O)cc2)nn1,22.6,55.3,–

# Reference: ChEMBL document CHEMBL1132203, “Synthesis and biological properties of novel pyridinioalkanoyl thiolesters (PATE) as anti-HIV-1 agents that target the viral nucleocapsid protein zinc fingers” (J Med Chem, 1999)
